# ChEMBL document CHEMBL4414552, “Homotrimerization Approach in the Design of Thrombospondin-1 Mimetic Peptides with Improved Potency in Triggering Regulated Cell Death of Cancer Cells” (J Med Chem, 2019)
# Active and inactive are the calls of the source. The rule behind the calls is not given here. Square brackets hold non-standard residues; d marks the D form. Peptide text beside a SMILES is read from it. NMeR = CN[C@@H](CCCNC(=N)N)C(=O)O
# Tests used:
# [1] = target: T1, Leukocyte surface antigen CD47 (Homo sapiens, UniProt Q08722); assay: Binding affinity to CD47 in biotinylated human MEC1 cell membranes by biolayer interferometry
# In short: (§1)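 Biotinylated membrane preparations from MEC-1 cells were loaded onto SuperStreptavidin biosensors. Binding was measured by bilayer interferometry (Octet RED96) in PBS with 0.2% BSA and 1% DMSO at 30 °C. Affinities are given as apparent Kd estimates.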
# MEC1 [2] = assay: Cytotoxicity against human MEC1 cells assessed as induction of cell death at 200 uM after 6 hrs by annexin V/propidium iodide staining based flow cytometric analysis relative to control; type: functional
# MEC1 [3] = assay: Induction of cell death in human MEC1 cells at 50 uM in presence of PLCgamma1 inhibitor U73122 administered 1 hr post U73122 treatment in serum-free medium by annexin V-APC/propidium iodide staining based flow cytometric analysis; type: functional
# In short: (§2)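 Peptide was then added at 5 or 50 μM in serum-free medium for 2 h. Cell death was read by Ann-V/PI flow cytometry and normalized to each peptide's control to give an index. Mean ± SD of at least two experiments.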
# MEC1 [4] = assay: Induction of cell death in human MEC1 cells at 50 uM in presence of ryanodine inhibitor dantrolene administered 1 hr post dantrolene treatment in serum-free medium by annexin V-APC/propidium iodide staining based flow cytometric analysis; type: functional; in short: as §2
# MEC1 [5] = assay: Cytotoxicity against human MEC1 cells assessed as induction of cell death after 2 hrs by annexin V/propidium iodide staining based flow cytometric analysis; type: functional; conditions: MEC1, 2 h, read-out: LC50 (the source's name)
# In short: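 MEC-1 CLL cells (TP53-dysfunctional) maintained in Advanced RPMI 1640 with 10% fetal calf serum, 2 mM L-glutamine and penicillin–streptomycin. Peptide treatment for 2 h in complete medium. Ann-V-APC (0.1 μg/mL) and PI (0.5 μg/mL) staining, read by flow cytometry. Cell death taken as the sum of AnnV+/PI- and AnnV+/PI+ events. Mean ± SD of at least three independent experiments.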
# [6] = target: T1, Leukocyte surface antigen CD47; assay: Agonist activity at CD47 in human MEC1 cells assessed as activation of PLCgamma1-induced calcium-mediated caspase-independent cell death at 200 uM after 2 hrs by microscopic method; type: cell-based
# In short: (§3)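 MEC-1 CLL cells kept in Advanced RPMI 1640 with 10% FCS, 2 mM L-glutamine and penicillin–streptomycin. Cells were treated with peptide in complete medium for 2 h, then examined by light microscopy at 20X for morphology and cell aggregation.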
# A549 [7] = assay: Disruption of membrane integrity in human A549 cells assessed as increase in adenylate kinase release at 200 uM by ToxiLight bioassay; type: functional, cell-based
# A549 [8] = assay: Induction of cell death in human A549 cells at 100 uM administered 30 mins post Q-VD-OPh treatment in serum-free medium by propidium iodide staining based flow cytometric analysis; type: functional
# A549 [9] = assay: Induction of cell death in human A549 cells at 100 uM in presence of extracellular calcium chelator BAPTA administered 30 mins post BAPTA treatment in serum-free medium by annexin V-APC/propidium iodide staining based flow cytometric analysis; type: functional
# MEC1 [10] = assay: Induction of cell death in human MEC1 cells at 50 uM in presence of ryanodine inhibitor dantrolene/PLCgamma1 inhibitor U73122/IP3R inhibitor 2-APB by annexin V-APC/propidium iodide staining based flow cytometric analysis; type: functional; in short: as §2
# A549 [11] = assay: Induction of cell death in human A549 cells assessed as reduction in cell index at 200 uM measured every minute for first 2 hrs followed by every hour for 24 hrs by RTCA analysis; type: functional, cell-based
# A549 [12] = assay: Induction of cell death in human A549 cells at 100 uM in presence of PLCgamma1 inhibitor U73122 administered 1 hr post U73122 treatment in serum-free medium by annexin V-APC/propidium iodide staining based flow cytometric analysis; type: functional
# In short: (§4)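 Peptide was then added at 10 or 100 μM in serum-free medium for 6 h. Cell death was read by Ann-V/PI flow cytometry and trypan blue counting. A cell death index was obtained by normalizing to each peptide's control. Mean ± SD of two experiments.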
# MEC1 [13] = assay: Induction of cell death in human MEC1 cells at 50 uM in presence of caspase inhibitor Q-VD-OPH administered 30 mins post Q-VD-OPH treatment in serum-free medium by Annexin V-APC/propidium iodide staining based flow cytometric analysis; type: functional
# A549 [14] = assay: Induction of cell death in human A549 cells at 100 uM in presence of ryanodine inhibitor dantrolene administered 1 hr post dantrolene treatment in serum-free medium by annexin V-APC/propidium iodide staining based flow cytometric analysis; type: functional; in short: as §4
# A549 [15] = assay: Cytotoxicity against human A549 cells assessed as induction of cell death after 6 hrs by annexin V-APC/propidium iodide staining based flow cytometric analysis; type: functional; conditions: A549, 6 h, read-out: LC50 (the source's name)
# In short: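 A549 cells kept in Advanced RPMI 1640 with 10% fetal calf serum, 2 mM L-glutamine and penicillin–streptomycin. Peptides at the indicated concentrations in this complete medium for 6 h. Cells stained with Ann-V-APC (0.1 μg/mL) and PI (0.5 μg/mL), then read by flow cytometry. Values are means ± SD of two independent experiments.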
# MEC1 [16] = assay: Induction of cell death in human MEC1 cells at 50 uM in presence of extracellular calcium chelator BAPTA administered 30 mins post BAPTA treatment in serum-free medium by Annexin V-APC/propidium iodide staining based flow cytometric analysis; type: functional
# A549 [17] = assay: Induction of cell death in human A549 cells at 100 uM in presence of IP3R inhibitor 2-APB administered 1 hr post 2-APB treatment in serum-free medium by annexin V-APC/propidium iodide staining based flow cytometric analysis; type: functional; in short: as §4
# A549 [18] = assay: Induction of cell death in human A549 cells at 100 uM in presence of ryanodine inhibitor dantrolene/PLCgamma1 inhibitor U73122/IP3R inhibitor 2-APB by annexin V-APC/propidium iodide staining based flow cytometric analysis; type: functional; in short: as §4
# MEC1 [19] = assay: Induction of cell aggregation in human MEC1 at 200 uM after 2 hrs by microcopic method; type: functional, cell-based; in short: as §3
# MEC1 [20] = assay: Induction of cell death in human MEC1 cells at 50 uM in presence of IP3R inhibitor 2-APB administered 1 hr post 2-APB treatment in serum-free medium by annexin V-APC/propidium iodide staining based flow cytometric analysis; type: functional; in short: as §2
# MEC1 [21] = assay: Cytotoxicity against human MEC1 cells assessed as induction of cell death at 300 uM after 6 hrs by annexin V/propidium iodide staining based flow cytometric analysis relative to control; type: functional
# [22] = target: T1, Leukocyte surface antigen CD47; assay: Binding affinity to CD47 in biotinylated human MEC1 cell membranes at 300 uM by biolayer interferometry; in short: as §1
# T1 sequence (Q08722 whole entry): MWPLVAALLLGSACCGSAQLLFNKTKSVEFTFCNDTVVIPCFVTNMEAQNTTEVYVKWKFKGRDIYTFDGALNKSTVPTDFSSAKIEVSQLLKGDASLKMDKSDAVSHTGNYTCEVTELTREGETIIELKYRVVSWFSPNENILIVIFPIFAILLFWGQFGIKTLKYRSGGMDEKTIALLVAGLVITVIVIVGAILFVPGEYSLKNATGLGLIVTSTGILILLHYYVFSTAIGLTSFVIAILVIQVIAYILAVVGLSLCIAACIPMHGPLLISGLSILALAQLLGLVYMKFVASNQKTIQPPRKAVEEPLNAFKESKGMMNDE
molecule,measurement,setting,value
CSCC[C@H](NC(=O)[C@@H](NC(=O)[C@@H](NC(=O)[C@H](Cc1ccc(O)cc1)NC(=O)[C@H](Cc1ccccc1)NC(=O)[C@H](CCCNC(=N)N)N(C)C(=O)[C@H](N)CCCCN)C(C)C)C(C)C)C(=O)N[C@@H](Cc1c[nH]c2ccccc12)C(=O)N(C)[C@@H](CCCCN)C(=O)N[C@H](CCCCN)C(=O)O,Kd,[1],38 µM
same,Activity,MEC1 [2],19%
CSCC[C@H](NC(=O)[C@@H](NC(=O)[C@@H](NC(=O)[C@H](Cc1ccc(O)cc1)NC(=O)[C@H](Cc1ccccc1)NC(=O)[C@H](CCCNC(=N)N)N(C)C(=O)[C@H](N)CCCCN)C(C)C)C(C)C)C(=O)N[C@@H](Cc1c[nH]c2ccccc12)C(=O)N[C@@H](CCCCN)C(=O)N[C@H](CCCCN)C(=O)O,Kd,[1],21 µM
same,Activity,MEC1 [2],54%
CSCC[C@H](NC(=O)[C@@H](NC(=O)[C@@H](NC(=O)[C@H](Cc1ccc(O)cc1)NC(=O)[C@H](Cc1ccccc1)NC(=O)[C@H](CCCNC(=N)N)NC(=O)[C@H](N)CCCCN)C(C)C)C(C)C)C(=O)N[C@@H](Cc1c[nH]c2ccccc12)C(=O)N[C@@H](CCCCN)C(=O)N[C@H](CCCCN)C(=O)O,Activity,MEC1 [3],inactive
same,Activity,MEC1 [4],inactive
same,CC50,MEC1 [5],200 µM
same,Activity,[6],Active
same,Activity,A549 [7],Active
same,Activity,MEC1 [2],67%
same,Activity,A549 [8],inactive
same,Activity,A549 [9],inactive
same,Activity,MEC1 [10],inactive
same,Activity,A549 [11],Active
same,Activity,A549 [12],inactive
same,Activity,MEC1 [13],inactive
same,Activity,A549 [14],inactive
same,CC50,A549 [15],200 µM
same,Activity,MEC1 [16],inactive
same,Activity,A549 [17],inactive
same,Activity,A549 [18],inactive
same,Activity,MEC1 [19],inactive
same,Activity,MEC1 [20],inactive
CC(C)C[C@H](NC(=O)[C@@H](NC(=O)[C@@H](NC(=O)[C@H](Cc1ccc(O)cc1)NC(=O)[C@H](Cc1ccccc1)NC(=O)[C@H](CCCNC(=N)N)N(C)C(=O)[C@H](N)CCCCN)C(C)C)C(C)C)C(=O)N[C@@H](Cc1c[nH]c2ccccc12)C(=O)N[C@@H](CCCCN)C(=O)N[C@H](CCCCN)C(=O)O (H-[dK][NMeR]FYVVLWK[dK]-OH),Kd,[1],15 µM
same,Activity,MEC1 [2],26%
CSCC[C@@H](C(=O)N[C@@H](Cc1c[nH]c2ccccc12)C(=O)N[C@@H](CCCCN)C(=O)N[C@H](CCCCN)C(=O)O)N(C)C(=O)[C@@H](NC(=O)[C@@H](NC(=O)[C@H](Cc1ccc(O)cc1)NC(=O)[C@H](Cc1ccccc1)NC(=O)[C@H](CCCNC(=N)N)NC(=O)[C@H](N)CCCCN)C(C)C)C(C)C,Activity,MEC1 [2],11%
CC(C)[C@H](NC(=O)[C@H](Cc1ccc(O)cc1)NC(=O)[C@H](Cc1ccccc1)NC(=O)[C@H](CCCNC(=N)N)N(C)C(=O)[C@H](N)CCCCN)C(=O)N[C@H](C(=O)N[C@@H](Cc1ccc(O)cc1)C(=O)N[C@@H](Cc1c[nH]c2ccccc12)C(=O)N[C@@H](CCCCN)C(=O)N[C@H](CCCCN)C(=O)O)C(C)C,Kd,[1],13 µM
same,Activity,MEC1 [2],19%
CSCC[C@H](NC(=O)[C@@H](NC(=O)[C@H](C(C)C)N(C)C(=O)[C@H](Cc1ccc(O)cc1)NC(=O)[C@H](Cc1ccccc1)NC(=O)[C@H](CCCNC(=N)N)NC(=O)[C@H](N)CCCCN)C(C)C)C(=O)N[C@@H](Cc1c[nH]c2ccccc12)C(=O)N[C@@H](CCCCN)C(=O)N[C@H](CCCCN)C(=O)O,Kd,[1],36 µM
same,Activity,MEC1 [2],11%
CC(C)[C@H](NC(=O)[C@H](Cc1ccc(O)cc1)NC(=O)[C@H](Cc1ccccc1)NC(=O)[C@H](CCCNC(=N)N)N(C)C(=O)[C@H](N)CCCCN)C(=O)N[C@H](C(=O)N[C@H](C(=O)N[C@@H](Cc1c[nH]c2ccccc12)C(=O)N[C@@H](CCCCN)C(=O)N[C@H](CCCCN)C(=O)O)C(C)C)C(C)C,Kd,[1],9.5 µM
same,Activity,MEC1 [2],23%
CC[C@H](C)[C@H](NC(=O)[C@@H](NC(=O)[C@@H](NC(=O)[C@H](Cc1ccc(O)cc1)NC(=O)[C@H](Cc1ccccc1)NC(=O)[C@H](CCCNC(=N)N)N(C)C(=O)[C@H](N)CCCCN)C(C)C)C(C)C)C(=O)N[C@@H](Cc1c[nH]c2ccccc12)C(=O)N[C@@H](CCCCN)C(=O)N[C@H](CCCCN)C(=O)O,Kd,[1],17 µM
same,Activity,MEC1 [2],25%
H-KWVKYRVMFK-OH,Activity,MEC1 [21],inactive
same,Activity,[1],inactive
same,Activity,[22],inactive
same,Activity,MEC1 [2],inactive
CCCC[C@H](NC(=O)[C@@H](NC(=O)[C@@H](NC(=O)[C@H](Cc1ccc(O)cc1)NC(=O)[C@H](Cc1ccccc1)NC(=O)[C@H](CCCNC(=N)N)N(C)C(C)=O)C(C)C)C(C)C)C(=O)N[C@@H](Cc1c[nH]c2ccccc12)C(=O)N[C@@H](CCCCN)C(N)=O,Kd,[1],20 µM
same,Activity,MEC1 [2],51%
CSCC[C@H](NC(=O)[C@@H](NC(=O)[C@@H](NC(=O)[C@H](Cc1ccc(O)cc1)NC(=O)[C@H](Cc1ccccc1)NC(=O)[C@H](CCCNC(=N)N)NC(=O)[C@H](N)CCCCN)C(C)C)C(C)C)C(=O)N[C@@H](Cc1c[nH]c2ccccc12)C(=O)N(C)[C@@H](CCCCN)C(=O)N[C@H](CCCCN)C(=O)O,Kd,[1],48 µM
same,Activity,MEC1 [2],20%
